In assay [1] the target is T1, Signal transducer and activator of transcription 6 (Homo sapiens) (UniProt P42226).
T1 sequence (whole entry): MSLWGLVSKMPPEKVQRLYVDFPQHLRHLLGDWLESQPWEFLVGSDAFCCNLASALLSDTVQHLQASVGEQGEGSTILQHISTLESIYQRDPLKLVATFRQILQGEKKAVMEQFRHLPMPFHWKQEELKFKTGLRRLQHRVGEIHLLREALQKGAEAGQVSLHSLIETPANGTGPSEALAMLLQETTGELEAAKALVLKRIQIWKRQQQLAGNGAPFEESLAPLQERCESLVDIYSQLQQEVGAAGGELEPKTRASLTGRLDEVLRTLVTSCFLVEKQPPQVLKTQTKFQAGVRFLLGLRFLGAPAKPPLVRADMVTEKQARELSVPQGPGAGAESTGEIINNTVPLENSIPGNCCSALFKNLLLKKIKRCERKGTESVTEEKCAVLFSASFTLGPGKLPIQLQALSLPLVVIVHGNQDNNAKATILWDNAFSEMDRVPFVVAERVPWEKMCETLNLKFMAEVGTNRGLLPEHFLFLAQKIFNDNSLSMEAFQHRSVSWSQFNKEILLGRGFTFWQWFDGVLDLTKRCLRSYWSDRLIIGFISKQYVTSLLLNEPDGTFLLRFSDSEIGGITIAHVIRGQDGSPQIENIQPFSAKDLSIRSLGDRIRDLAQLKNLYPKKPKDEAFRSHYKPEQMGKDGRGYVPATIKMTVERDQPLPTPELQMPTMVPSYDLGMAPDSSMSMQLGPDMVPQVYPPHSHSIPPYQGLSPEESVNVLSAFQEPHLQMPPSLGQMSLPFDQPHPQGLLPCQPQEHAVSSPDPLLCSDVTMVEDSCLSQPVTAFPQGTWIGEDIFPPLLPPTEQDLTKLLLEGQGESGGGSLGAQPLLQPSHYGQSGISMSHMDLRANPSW
In words: Induction of STAT6 degradation in human MOLM16 cells at 0.25 to 100 uM incubated for 4 hrs by Western blot analysis. The class given is cell-based. To be noted: dose 0.25-100 µM. An outline of the steps:
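Cells treated 4 h with compounds across 25 nM to 100 μM; STAT proteins detected by Western blot with GAPDH as loading control; STAT3 DC50 estimated by densitometry of STAT3 relative to GAPDH. Applies to MOLM-16 for all STATs, and to SU-DHL-1 and SUP-M2 for STAT3.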
A general note: A western blot detects proteins with antibodies after separation by electrophoresis.

The subject of the next assay is SU-DHL-1. In words: Induction of STAT4 expression in human SU-DHL-1 cells at 0.25 to 100 uM incubated for 4 hrs by Western blot analysis. To be noted: dose 0.25-100 µM. In kind it is functional, cell-based.
In assay [2] the target is T2, Signal transducer and activator of transcription 1-alpha/beta (Homo sapiens) (UniProt P42224).
T2 sequence (whole entry): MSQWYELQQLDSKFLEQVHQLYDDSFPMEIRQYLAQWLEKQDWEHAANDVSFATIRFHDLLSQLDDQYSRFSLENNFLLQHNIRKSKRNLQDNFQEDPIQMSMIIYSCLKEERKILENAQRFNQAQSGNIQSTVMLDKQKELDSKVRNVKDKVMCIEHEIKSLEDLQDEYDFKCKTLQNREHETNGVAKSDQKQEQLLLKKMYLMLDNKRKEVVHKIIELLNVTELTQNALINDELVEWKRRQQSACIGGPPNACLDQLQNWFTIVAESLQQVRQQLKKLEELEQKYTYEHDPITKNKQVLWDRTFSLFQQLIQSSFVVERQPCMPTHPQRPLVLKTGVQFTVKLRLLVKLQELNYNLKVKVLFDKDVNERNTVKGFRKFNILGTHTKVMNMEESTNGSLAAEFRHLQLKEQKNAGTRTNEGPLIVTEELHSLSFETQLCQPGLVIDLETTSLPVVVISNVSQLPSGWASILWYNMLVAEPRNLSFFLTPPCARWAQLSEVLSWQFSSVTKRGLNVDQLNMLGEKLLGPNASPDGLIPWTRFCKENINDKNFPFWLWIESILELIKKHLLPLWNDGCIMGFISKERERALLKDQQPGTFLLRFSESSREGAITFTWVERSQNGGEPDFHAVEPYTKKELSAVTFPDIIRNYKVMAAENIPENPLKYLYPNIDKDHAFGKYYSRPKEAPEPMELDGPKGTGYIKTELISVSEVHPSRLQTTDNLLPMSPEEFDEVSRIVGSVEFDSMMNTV
In words: Induction of STAT1 degradation in human MOLM16 cells at 0.25 to 100 uM incubated for 4 hrs by Western blot analysis. The class given is cell-based. The note with it: dose 0.25-100 µM. An outline of the steps:
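MOLM-16 cells treated for 4 h over 25 nM to 100 μM. STAT proteins assessed by Western blot with GAPDH as loading control.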

Assay [3] addresses Signal transducer and activator of transcription 3 (Homo sapiens, UniProt P40763). The experiment in a line: Induction of STAT3 degradation in human SUP-M2 cells at 0.25 to 100 uM incubated for 14 hrs by Western blot analysis. To be noted: SUPM2, dose 0.25-100 µM. The class given is cell-based.
The target of assay [4] is T3, Signal transducer and activator of transcription 5A (Homo sapiens) (UniProt P42229).
T3 sequence (whole entry): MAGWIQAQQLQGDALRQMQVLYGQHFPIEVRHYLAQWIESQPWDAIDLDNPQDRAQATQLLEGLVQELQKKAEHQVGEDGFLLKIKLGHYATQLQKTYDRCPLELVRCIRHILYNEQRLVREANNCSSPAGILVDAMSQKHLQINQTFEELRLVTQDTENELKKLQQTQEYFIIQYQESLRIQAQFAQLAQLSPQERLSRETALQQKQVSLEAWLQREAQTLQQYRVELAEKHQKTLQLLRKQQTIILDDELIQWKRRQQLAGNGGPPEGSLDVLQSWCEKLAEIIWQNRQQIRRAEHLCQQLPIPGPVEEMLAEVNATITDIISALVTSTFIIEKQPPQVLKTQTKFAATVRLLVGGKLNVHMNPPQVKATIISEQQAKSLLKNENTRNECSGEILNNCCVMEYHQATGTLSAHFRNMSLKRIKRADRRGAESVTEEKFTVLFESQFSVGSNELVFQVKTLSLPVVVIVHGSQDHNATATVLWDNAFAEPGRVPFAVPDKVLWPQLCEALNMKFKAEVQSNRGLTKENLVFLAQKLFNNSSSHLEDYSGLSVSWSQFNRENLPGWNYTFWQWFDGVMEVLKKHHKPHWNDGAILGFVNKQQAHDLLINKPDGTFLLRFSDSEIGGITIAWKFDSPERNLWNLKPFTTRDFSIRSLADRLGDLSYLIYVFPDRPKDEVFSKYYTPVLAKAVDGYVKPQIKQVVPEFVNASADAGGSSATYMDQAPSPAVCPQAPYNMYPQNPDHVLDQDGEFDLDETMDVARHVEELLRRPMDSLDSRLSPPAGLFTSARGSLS
In words: Induction of STAT5 degradation in human SUP-M2 cells at 0.25 to 100 uM incubated for 14 hrs by Western blot analysis. The class given is cell-based. To be noted: SUPM2, dose 0.25-100 µM.

For assay [5], the target named is T1, Signal transducer and activator of transcription 6 (Homo sapiens). The experiment in a line: Induction of STAT6 degradation in human SUP-M2 cells at 0.25 to 100 uM incubated for 14 hrs by Western blot analysis. In kind it is cell-based. To be noted: SUPM2, dose 0.25-100 µM.

Structures are written as SMILES. Active and inactive are the calls of the source. The rule behind the calls is not given here.

Sequence of Signal transducer and activator of transcription 3 (P40763 whole entry): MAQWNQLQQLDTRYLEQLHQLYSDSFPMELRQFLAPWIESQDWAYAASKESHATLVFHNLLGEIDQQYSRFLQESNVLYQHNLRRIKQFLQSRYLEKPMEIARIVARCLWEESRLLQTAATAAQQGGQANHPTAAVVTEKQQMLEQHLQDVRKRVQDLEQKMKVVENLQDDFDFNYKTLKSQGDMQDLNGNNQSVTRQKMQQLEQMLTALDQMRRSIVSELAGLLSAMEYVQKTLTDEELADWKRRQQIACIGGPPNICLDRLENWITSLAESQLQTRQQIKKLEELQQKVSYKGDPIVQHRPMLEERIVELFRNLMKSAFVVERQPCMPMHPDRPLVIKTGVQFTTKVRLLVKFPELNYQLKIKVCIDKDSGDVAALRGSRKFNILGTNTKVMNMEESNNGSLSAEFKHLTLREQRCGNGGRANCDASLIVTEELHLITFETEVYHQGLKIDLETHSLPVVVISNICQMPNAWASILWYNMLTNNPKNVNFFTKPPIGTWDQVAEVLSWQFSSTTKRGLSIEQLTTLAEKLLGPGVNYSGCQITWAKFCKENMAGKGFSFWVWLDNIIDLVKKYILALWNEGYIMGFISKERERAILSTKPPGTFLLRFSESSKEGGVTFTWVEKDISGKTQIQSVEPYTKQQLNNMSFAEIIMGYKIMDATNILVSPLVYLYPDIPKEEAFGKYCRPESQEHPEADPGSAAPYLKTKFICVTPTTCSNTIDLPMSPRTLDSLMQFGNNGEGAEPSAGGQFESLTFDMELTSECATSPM

On to `NC(=O)CC[C@H](NC(=O)[C@@H]1CC[C@@H]2CCN(C(=O)CCCCCC#Cc3cccc4c3CN(C3CCC(=O)NC3=O)C4=O)C[C@H](NC(=O)c3cc4cc(C(=O)P(=O)(O)O)ccc4[nH]3)C(=O)N21)C(=O)NC(c1ccccc1)c1ccccc1` (some centres undefined), for which the result in assay [1], in assay [2], in assay [4] and in assay [5] was inactive. Further, the outcome (in the assay with SU-DHL-1; in assay [3]) was Active.

Regarding `NC(=O)CC[C@H](NC(=O)[C@@H]1CC[C@@H]2CCN(C(=O)CCCCCC#Cc3cccc4c3CN(C3CCC(=O)NC3=O)C4=O)C[C@H](NC(=O)c3cc4cc(C(F)(F)P(=O)(O)O)ccc4[nH]3)C(=O)N21)C(=O)NC(c1ccccc1)c1ccccc1` (some centres undefined), the result with SU-DHL-1 was Active.

Take `CC(=O)N1CC[C@H]2CC[C@@H](C(=O)N[C@@H](CCC(N)=O)C(=O)NC(c3ccccc3)c3ccccc3)N2C(=O)[C@@H](NC(=O)c2cc3cc(C(F)(F)P(=O)(O)O)ccc3[nH]2)C1`: the outcome (in assay [1]; in the assay on SU-DHL-1; in assay [2]; in assay [3]; in assay [4]; in assay [5]) was inactive.

In the case of `CC(=O)N1CC[C@H]2CC[C@@H](C(=O)N[C@@H](CCC(N)=O)C(=O)NC(c3ccccc3)c3ccccc3)N2C(=O)[C@@H](NC(=O)c2cc3cc(C(=O)P(=O)(O)O)ccc3[nH]2)C1`, the result (in assay [1]; with SU-DHL-1; in assay [2]; in assay [3]; in assay [4]; in assay [5]) was inactive.

These data come from ChEMBL document CHEMBL4706770, “SD-91 as A Potent and Selective STAT3 Degrader Capable of Achieving Complete and Long-Lasting Tumor Regression” (ACS Med Chem Lett, 2021).
